Rows were chosen to be rich in hits. Some 4.6% of all compounds tested hit in one or more screens of this group.
ALR H2O2 inh = inhibitors of human sulfhydryl oxidase ALR; P55789; purified ALR, DTT oxidation, H2O2 HRP-luminol luminescence; inhibition, % (concentration not given with the values); 3.8% of 290,000 active;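 active = mean replicate inhibition above about 79%, with every replicate also reaching it, limit read from the data; inconclusive = only one of the two criteria met; inactive = mean below limit and not every replicate reaching it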
Target sequence (P55789 whole entry, looked up): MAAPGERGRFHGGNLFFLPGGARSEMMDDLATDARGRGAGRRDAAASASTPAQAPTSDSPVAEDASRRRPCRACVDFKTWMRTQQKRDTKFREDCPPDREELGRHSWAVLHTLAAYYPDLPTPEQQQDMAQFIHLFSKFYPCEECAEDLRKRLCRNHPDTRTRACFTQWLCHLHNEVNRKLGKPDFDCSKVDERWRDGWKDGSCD
FAS-TE inh = blocks the thioesterase domain of human fatty acid synthase | P49327 | recombinant FAS-TE, OMFH fluorogenic substrate, fluorescence endpoint | inhibition, % at 15 µM | 0.67% of 360,000 active | AID 602261;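 active = compounds whose normalised, plate-corrected inhibition of enzyme fluorescence in the single-dose primary screen is 50% or more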
Rtt109 Vps75 = inhibitors of Candida albicans Rtt109/Vps75 histone acetyltransferase; Q5AAJ8; purified Rtt109/Vps75, ThioGlo CoA-SH fluorescence, 4 h; inhibition, % at 34.9 µM; 0.16% of 330,000 active; AID 540336;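 active = inhibition of at least 50% in every replicate; inconclusive = best replicate reaches 50% inhibition but some replicates fall short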
Target sequence (Q5AAJ8 whole entry, looked up): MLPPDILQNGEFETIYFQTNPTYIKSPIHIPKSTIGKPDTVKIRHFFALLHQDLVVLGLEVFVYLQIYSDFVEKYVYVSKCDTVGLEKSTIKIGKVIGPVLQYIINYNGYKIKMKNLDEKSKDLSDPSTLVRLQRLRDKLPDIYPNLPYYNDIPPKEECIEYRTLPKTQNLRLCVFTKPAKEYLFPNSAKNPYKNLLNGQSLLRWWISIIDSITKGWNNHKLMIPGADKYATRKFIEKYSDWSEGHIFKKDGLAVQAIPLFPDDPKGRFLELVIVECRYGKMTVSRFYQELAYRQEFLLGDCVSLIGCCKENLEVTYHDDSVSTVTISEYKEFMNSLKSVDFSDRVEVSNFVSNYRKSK
HDAC3 inhib = human HDAC3 inhibition; O15379; recombinant HDAC3, fluorogenic peptide/trypsin coupled, fluorescence; inhibition, % at 8.3 µM; 0.15% of 320,000 active; in the data active = inhibition above about 26%, passing the limit was not always enough; inconclusive = no clear call, values can overlap the other calls
PfM18AAP inh = blocks P. falciparum M18 aspartyl aminopeptidase; recombinant PfM18AAP, H-Glu-NHMec fluorogenic cleavage; inhibition, % at 7.35 µM; 1.2% of 290,000 active;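 active = inhibition above the campaign mean inhibition over all tested compounds plus 3 SD, cut at about 28% in these data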
UCH37 DUB inh = human UCH37 deubiquitinating enzyme inhibition. Q9Y5K5. purified proteasome/UCH37, Ub-AMC cleavage fluorescence. inhibition, % (concentration not given with the values). 0.33% of 330,000 active;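 active = mean inhibition over replicate wells above about 20%, limit read from the data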
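assay system = human UCH37 enzyme supplied as purified proteasome complex | amount = proteasome at 0.15 nM in the dispensed enzyme solution | schedule = 30 min compound-proteasome preincubation then 25 min substrate reaction, room temperature | measured by = fluorescence, ex 355 nm, em 460 nm | benchmarks = no-proteasome wells (full inhibition) and compound-free wells (no inhibition)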
Hits are given with their value; . = inactive; ? = inconclusive; / = not tested or not shown; + = active, no number.

SMILES	ALR H2O2 inh	FAS-TE inh	Rtt109 Vps75	HDAC3 inhib	PfM18AAP inh	UCH37 DUB inh
CC(C)NCC(O)Cn1c2c(c3ccccc31)CCc1c-2cnn1-c1ccccc1 (centres undefined)	89.5	.	.	.	.	.
Oc1ccc(Br)cc1-c1ccnn1-c1ccccc1	97.4	.	.	.	.	.
COc1cc(-c2cc(=O)c3c(O)c(OC)c(OC)cc3o2)cc(OC)c1O	77	.	.	.	/	.
NC(=O)c1ccc(C=NO)[n+](Cc2ccccc2)c1	/	/	/	/	/	.
COc1cccc(N2CCN(S(=O)(=O)c3cccc4cccnc34)CC2)c1	94	.	.	.	.	.
O=[N+]([O-])c1ccc(CSc2ccc(S(=O)(=O)N3CCCCC3)cn2)cc1	.	.	.	.	/	.
C/C(C=Nn1c(-c2ccco2)n[nH]c1=S)=C\c1ccco1	/	/	/	/	/	.
Cc1cc(-c2nnc(SCC(=O)Nc3nccs3)o2)no1	89	.	.	.	.	.
COc1ccc(SCC(=O)c2cc(C)c(OC(=S)N(C)C)c(C)c2)cc1	91.6	.	.	.	.	.
CCCOc1ccc(C(=O)NNC(=S)NC(=O)c2cccs2)cc1	97	.	.	.	.	/
C#CCNC(=O)C1=C[C@@H](c2ccc(Br)cc2)[C@H](CCCO)[C@@H](OCC)O1	/	.	.	.	.	24
CC(CC=NNC(=O)COc1cc(Cl)ccc1Cl)c1ccccc1 (centres undefined)	/	/	/	/	/	.
N#CC1=C(N)C(C#N)(C#N)[C@H](c2c(F)cccc2F)[C@H]2CC3(CC=C12)OCCO3	.	.	.	.	.	.
O=C(NN=Cc1ccccc1F)c1ccc(COc2ccccc2Cl)o1	/	/	/	/	/	.
CCC(C)(C)n1nnnc1C(c1ccc2ncccc2c1)N1CCN(c2nc3ccccc3s2)CC1 (centres undefined)	.	.	.	.	.	.
Cc1ccc(NC(=O)c2cccc(C(=O)Nc3ccc(C)cc3C(=O)O)c2)c(C(=O)O)c1	98.6	.	/	.	.	.
COc1ccc(C(=O)C(C)OC(=O)c2cccc(S(=O)(=O)Nc3cc(Cl)c(OC)cc3OC)c2)cc1 (centres undefined)	.	57	.	.	.	.
OC(COc1ccc(Cl)cc1)CN1CCN(c2cccc(Cl)c2)CC1 (centres undefined)	.	.	.	.	.	.
COc1ccc(C=NOCC(=O)N2CC3(C)CC2CC(C)(C)C3)cc1 (centres undefined)	/	/	/	/	/	.
O=C1CC(NNc2ccccc2)C(=O)N1c1ccccc1 (centres undefined)	99.7	.	.	.	.	/
Cc1cc2cc(CNS(=O)(=O)c3ccccc3)ccc2n1C	96	.	.	/	.	.
Cc1nnc(SCc2nnc(-c3cccs3)o2)n1C	.	.	.	.	.	.
COc1ccc(/C(O)=C2/C(=O)C(=O)N(CCCN(C)C)C2c2ccc(Cl)cc2)cc1OC (centres undefined)	/	.	.	.	.	23.9
COc1ccc(/C=N/N=C2/NC(=O)C(CC(=O)O)S2)cc1OCc1ccccc1Cl (centres undefined)	92	.	.	.	.	/
CCC(=O)NC(C)C(c1cccs1)N1CCN(c2ccccc2)CC1 (centres undefined)	99	.	.	.	.	.
SMILES	ALR H2O2 inh	FAS-TE inh	Rtt109 Vps75	HDAC3 inhib	PfM18AAP inh	UCH37 DUB inh
O=C(N/N=C/c1ccc(O)cc1)c1nc(-c2ccccc2)n(-c2ccccc2)n1	98.0	.	.	.	.	/
COc1cc(/C=C2\SC(=S)N(NC(=O)c3ccccc3O)C2=O)ccc1O	99	.	.	.	.	.
O=C(CCC(=O)N1CCCC(Nc2ccccc2)C1)c1ccc(F)cc1 (centres undefined)	99	.	.	.	.	.
O=[N+]([O-])c1ccc(C=Nn2cn[nH]c2=S)cc1	/	/	/	/	/	.
CC(C)(C)c1ccc(OCC(=O)NNC(=S)NC(=O)c2ccccc2[N+](=O)[O-])c(Br)c1	92.3	.	.	.	.	.
C=CCN1CCc2c(cc(O)c(O)c2Cl)C(c2ccccc2)C1 (centres undefined)	99.1	.	.	.	/	.
Nc1nonc1NN=C1CCCCC1	.	.	.	.	30.7	.
COc1cccc(-c2c(C(=O)NN=C(C)COc3ccccc3)nnn2-c2nonc2N)c1	/	/	/	/	/	.
O=[N+]([O-])c1ccc(NN=Cc2cccnc2)nc1	/	/	/	/	/	.
C=CCN1C(=O)C(CC(=O)O)S/C1=N/N=C/c1ccc(N(CC)CC)cc1 (centres undefined)	99	.	.	.	/	/
O=C1CC(Nc2ccc(N3CCOCC3)cc2)C(=O)N1Cc1ccccc1 (centres undefined)	97.5	.	.	.	.	.
CSC1=C(C#N)C(=O)NC(c2ccccc2O)S1 (centres undefined)	98.3	.	.	.	.	.
Cc1ccc2oc(=O)c(/C=C(\O)CC(C)C)nc2c1	82.1	.	/	.	.	.
OC(CN1c2ccccc2Sc2ccccc21)Cn1nnc2ccccc21 (centres undefined)	98	.	.	.	.	.
Oc1ccc(N=Nc2ccc(Br)cc2)c(O)c1	98.9	.	.	.	.	/
Oc1ccccc1C=Nn1cnnc1	/	/	/	/	/	.
CCN(CC)S(=O)(=O)c1ccc(N=Nc2c(C)[nH]n(C(N)=S)c2=O)cc1	95	.	.	.	.	.
Cc1cccc(NC(=S)/N=C(\N)Nc2nc(C)c3ccc(C)cc3n2)c1	.	.	.	.	.	.
COc1cc(-c2cc(=O)c3ccccc3o2)ccc1O	99	.	.	.	.	.
O=C(NN1C(=O)/C(=C/c2ccc(O)cc2)SC1=S)c1cccc(O)c1	99	.	.	.	.	.
Cc1cccc(-n2c(=S)[nH]c3c(oc4ccccc43)c2=O)c1	89.6	.	.	.	.	.
COc1cc(S(=O)(=O)Nc2ccc(C)cc2)ccc1N=Cc1c(C)c(C#N)c(=O)n(C)c1O	.	.	.	?	.	/
Cc1cc(Cl)c(S(=O)(=O)NN=Cc2ccc3c(c2)OCO3)c(Cl)c1	/	/	/	/	/	.
O=C(Cn1cnc2ccccc2c1=O)Nc1ccc2c(c1)OCO2	.	.	.	.	.	.
COc1ccc(CNC(=O)COC(=O)c2ccc(S(=O)(=O)N3CCOCC3)cc2)cc1	.	.	.	.	/	.
SMILES	ALR H2O2 inh	FAS-TE inh	Rtt109 Vps75	HDAC3 inhib	PfM18AAP inh	UCH37 DUB inh
Cc1ccc(C=NNC(=O)CSc2nc3ccccc3n2Cc2ccccc2)o1	/	/	/	/	/	.
O=C(CNC(=O)c1ccccc1)NN=Cc1ccc([N+](=O)[O-])s1	/	/	/	/	/	.
CCOc1cc(C=NNC(=O)c2cc(-c3ccccc3)nc3ccccc23)ccc1O	/	/	/	/	/	.
COc1ccccc1C(=O)CSc1n[nH]c(N)n1	.	.	.	.	.	.
O=C(NC(=S)NNC(=O)c1ccccc1[N+](=O)[O-])c1ccccc1	96.0	.	.	.	.	.
Cc1nn(-c2ccccc2)c(C)c1/C=N/n1c(-c2ccccc2Br)n[nH]c1=S	96	.	.	.	.	/
COc1ccc(C2C=C(c3ccc(Br)s3)Nc3ncnn32)cc1OC (centres undefined)	.	/	/	.	36	/
COc1ccc(C2CC(c3ccc(Cl)cc3)=NN2C(=O)c2cccc([N+](=O)[O-])c2)cc1 (centres undefined)	.	.	.	.	.	.
ON=CCCn1c(=S)sc2ccccc21	/	/	/	/	/	.

Assay outcomes deposited in PubChem BioAssay by several laboratories.
